Columns and labels:
Format in all cases: functional
COLO 205 = experiment: Antitumor activity against human COLO205 cells after 48 hrs by SRB assay; conditions: COLO 205, 48 h
Procedure, shortened: (§1)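 NCI 60-cell-line secondary screen. Cells were exposed continuously to drug for 48 h at five concentration levels (100, 10, 1.0, 0.1 and 0.01). Growth was estimated by sulforhodamine B protein staining. GI50 is the concentration giving a 50% reduction in net protein increase versus untreated control cells over the incubation. TGI (total growth inhibition) and LC50 (50% cell kill) were also derived.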

OVCAR-3 = experiment: Antitumor activity against human OVCAR3 cells after 48 hrs by SRB assay; conditions: OVCAR-3, 48 h; procedure, shortened: as §1
HL-60(TB) = experiment: Antitumor activity against human HL-60(TB) cells after 48 hrs by SRB assay; conditions: HL-60, 48 h
Procedure, shortened: (§2)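 NCI 60-cell-line secondary screen: continuous drug exposure for 48 h at five concentration levels (100, 10, 1.0, 0.1 and 0.01). Cell growth was estimated by sulforhodamine B (SRB) protein staining. GI50 is the concentration giving a 50% reduction in net protein increase relative to untreated control cells during the incubation. TGI and LC50 were derived from the same data.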

ACHN = experiment: Antitumor activity against human ACHN cells after 48 hrs by SRB assay; procedure, shortened: as §1
MDA-MB-468 = experiment: Antitumor activity against human MDA-MB-468 cells after 48 hrs by SRB assay; conditions: MDA-MB-468, 48 h; procedure, shortened: as §1
IGROV-1 = experiment: Antitumor activity against human IGROV1 cells after 48 hrs by SRB assay; conditions: IGROV-1, 48 h; procedure, shortened: as §1
A549 = experiment: Antitumor activity against human A549 cells after 48 hrs by SRB assay; conditions: A549, 48 h; procedure, shortened: as §1
SNB-19 = experiment: Antitumor activity against human SNB19 cells after 48 hrs by SRB assay; conditions: SNB-19, 48 h; procedure, shortened: as §1
SF-295 = experiment: Antitumor activity against human SF295 cells after 48 hrs by SRB assay; conditions: SF-295, 48 h; procedure, shortened: as §1
UACC-62 = experiment: Antitumor activity against human UACC62 cells after 48 hrs by SRB assay; conditions: UACC-62, 48 h
Procedure, shortened: (§3)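 NCI 60-cell-line secondary screen. Continuous 48 h exposure at five concentration levels. Cell growth estimated by sulforhodamine B protein staining. GI50 taken as the concentration giving 50% reduction in net protein increase relative to untreated control cells over the incubation. TGI (total growth inhibition) and LC50 (50% cell kill) were also derived.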

[1] = Antitumor activity against human Hs 578T cells after 48 hrs by SRB assay; procedure, shortened: as §1
RXF 393 = experiment: Antitumor activity against human RXF393 cells after 48 hrs by SRB assay; conditions: RXF 393, 48 h; procedure, shortened: as §1
SK-MEL-2 = experiment: Antitumor activity against human SK-MEL-2 cells after 48 hrs by SRB assay; conditions: SK-MEL-2, 48 h; procedure, shortened: as §1
M14 = experiment: Antitumor activity against human M14 cells after 48 hrs by SRB assay; conditions: M14, 48 h; procedure, shortened: as §1
HCC 2998 = experiment: Antitumor activity against human HCC2998 cells after 48 hrs by SRB assay; conditions: HCC 2998, 48 h, read-out: LC50 (the source's name); procedure, shortened: as §2
EKVX = experiment: Antitumor activity against human EKVX cells after 48 hrs by SRB assay; procedure, shortened: as §1
KM12 = experiment: Antitumor activity against human KM12 cells after 48 hrs by SRB assay; conditions: KM12, 48 h; procedure, shortened: as §1
SR = experiment: Antitumor activity against human SR cells after 48 hrs by SRB assay; procedure, shortened: as §3
OVCAR-8 = experiment: Antitumor activity against human OVCAR8 cells after 48 hrs by SRB assay; conditions: OVCAR-8, 48 h; procedure, shortened: as §1
BT-549 = experiment: Antitumor activity against human BT549 cells after 48 hrs by SRB assay; conditions: BT-549, 48 h; procedure, shortened: as §1
NCI/ADR-RES = experiment: Antitumor activity against human NCI/ADR-RES cells after 48 hrs by SRB assay; procedure, shortened: as §1
NCI-H23 = experiment: Antitumor activity against human NCI-H23 cells after 48 hrs by SRB assay; conditions: NCI-H23, 48 h; procedure, shortened: as §1
DU-145 = experiment: Antitumor activity against human DU145 cells after 48 hrs by SRB assay; conditions: DU-145, 48 h; procedure, shortened: as §1
Malme-3M = experiment: Antitumor activity against human MALME-3M cells after 48 hrs by SRB assay; procedure, shortened: as §1
SF-539 = experiment: Antitumor activity against human SF539 cells after 48 hrs by SRB assay; conditions: SF-539, 48 h; procedure, shortened: as §1
CAKI-1 = experiment: Antitumor activity against human Caki1 cells after 48 hrs by SRB assay; conditions: CAKI-1, 48 h; procedure, shortened: as §1
786-0 = experiment: Antitumor activity against human 786-0 cells after 48 hrs by SRB assay; conditions: 786-0, 48 h; procedure, shortened: as §1
HT-29 = experiment: Antitumor activity against human HT-29 cells after 48 hrs by SRB assay; conditions: HT-29, 48 h; procedure, shortened: as §1
SK-OV-3 = experiment: Antitumor activity against human SKOV3 cells after 48 hrs by SRB assay; conditions: SK-OV-3, 48 h; procedure, shortened: as §1
NCI-H226 = experiment: Antitumor activity against human NCI-H226 cells after 48 hrs by SRB assay; conditions: NCI-H226, 48 h; procedure, shortened: as §1
[2] = read-out: LC50 (the source's name)

Question: What does the source list for COC(=O)c1ccc2c(c1)nc(-c1cc3ccccc3[nH]c1=O)n2-c1cc(C(C)(C)C)[nH]n1?
Answer: TGI (COLO 205): > 100 µM; CC50 (COLO 205; [2]): > 100 µM; GI50 (OVCAR-3): 6.27 µM; TGI (OVCAR-3): > 100 µM; CC50 (OVCAR-3; [2]): > 100 µM; GI50 (HL-60(TB)): 0.322 µM; LC50 (HL-60(TB)): > 100 µM; GI50 (ACHN): > 100 µM; TGI (ACHN): > 100 µM; CC50 (ACHN; [2]): > 100 µM; GI50 (MDA-MB-468): 20.5 µM; TGI (MDA-MB-468): > 100 µM; CC50 (MDA-MB-468; [2]): > 100 µM; GI50 (IGROV-1): 0.965 µM; TGI (IGROV-1): > 100 µM; CC50 (IGROV-1; [2]): > 100 µM; GI50 (A549): > 100 µM; TGI (A549): > 100 µM; CC50 (A549; [2]): > 100 µM; GI50 (SNB-19): 7.59 µM; TGI (SNB-19): > 100 µM; CC50 (SNB-19; [2]): > 100 µM; GI50 (SF-295): 1.23 µM; TGI (SF-295): 25.5 µM; CC50 (SF-295; [2]): > 100 µM; TGI (UACC-62): > 100 µM; CC50 (UACC-62; [2]): > 100 µM; GI50 [1]: 0.619 µM; TGI [1]: 34.1 µM; CC50 [1, 2]: > 100 µM; GI50 (RXF 393): 2.16 µM; TGI (RXF 393): 8.86 µM; CC50 (RXF 393; [2]): > 100 µM; GI50 (SK-MEL-2): 2.25 µM; TGI (SK-MEL-2): > 100 µM; CC50 (SK-MEL-2; [2]): > 100 µM; TGI (M14): > 100 µM; CC50 (M14; [2]): > 100 µM; CC50 (HCC 2998): > 100 µM; GI50 (EKVX): 5.8 µM; LC50 (50% cell kill) (EKVX): > 100 µM; TGI (EKVX): > 100 µM; GI50 (KM12): 1.29 µM; CC50 (KM12; [2]): > 100 µM; GI50 (SR): 10 µM; TGI (SR): > 100 µM; CC50 (SR; [2]): > 100 µM; GI50 (OVCAR-8): 1.79 µM; TGI (OVCAR-8): > 100 µM; CC50 (OVCAR-8; [2]): > 100 µM; GI50 (BT-549): 4.88 µM; TGI (BT-549): 66.2 µM; CC50 (BT-549; [2]): > 100 µM; GI50 (NCI/ADR-RES): 5.29 µM; TGI (NCI/ADR-RES): > 100 µM; CC50 (NCI/ADR-RES; [2]): > 100 µM; GI50 (NCI-H23): 2.78 µM; LC50 (50% cell kill) (NCI-H23): > 100 µM; TGI (NCI-H23): > 100 µM; GI50 (DU-145): 2.37 µM; TGI (DU-145): > 100 µM; CC50 (DU-145; [2]): > 100 µM; GI50 (Malme-3M): 2.63 µM; TGI (Malme-3M): > 100 µM; CC50 (Malme-3M; [2]): > 100 µM; GI50 (SF-539): 4.12 µM; TGI (SF-539): > 100 µM; CC50 (SF-539; [2]): > 100 µM; GI50 (CAKI-1): 0.476 µM; TGI (CAKI-1): 90.5 µM; CC50 (CAKI-1; [2]): > 100 µM; GI50 (786-0): 5.81 µM; TGI (786-0): > 100 µM; CC50 (786-0; [2]): > 100 µM; GI50 (HT-29): 1.34 µM; LC50 (50% cell kill) (HT-29): > 100 µM; TGI (HT-29): > 100 µM; GI50 (SK-OV-3): 28.5 µM; TGI (SK-OV-3): > 100 µM; CC50 (SK-OV-3; [2]): > 100 µM; GI50 (NCI-H226): 7 µM; LC50 (50% cell kill) (NCI-H226): > 100 µM; TGI (NCI-H226): > 100 µM
